Here are results for 4 compounds from ChEMBL document CHEMBL1154269, “Isolation and structural elucidation of euryjanicins B-D, proline-containing cycloheptapeptides from the Caribbean marine sponge Prosuberites laughlini” (2009).

SMILES strings stand for the structures. The source made the active and inactive calls. No cut-off for these calls is given here. Where a SMILES comes first, the peptide text is derived from it.

One assay concerns NCI-H522. The experiment in a line: Cytotoxicity against human NCI-H522 cells assessed as cell viability at 10 uM after 48 hrs by sulforhodamine B assay. The assay is classed as functional. The settings on record: NCI-H522, 48 h, read-out: Activity. A digest of the protocol: (§1)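 Tested at a single high dose of 10−5 M across the full NCI 60 human cancer cell line panel. Read-out is percent growth of treated cells.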
In general terms: In SRB staining, fixed cells bind dye roughly in proportion to their protein.

In a further assay the test system is LOX IMVI. The assay can be described thus: Cytotoxicity against human LOXIMVI cells assessed as viable cells at 10 uM after 48 hrs by sulforhodamine B assay. The assay is classed as functional. The settings on record: read-out: Activity. The essentials: as §1
A further assay deals with IGROV-1. The assay can be described thus: Cytotoxicity against human IGROV1 cells assessed as viable cells at 10 uM after 48 hrs by sulforhodamine B assay. Type of assay: functional. To be noted: IGROV-1, 48 h, read-out: Activity. A digest of the protocol:
as §1

The test system of the next assay is UO-31. The experiment in a line: Cytotoxicity against human UO31 cells assessed as viable cells at 10 uM after 48 hrs by sulforhodamine B assay. The settings on record: UO-31, 48 h, read-out: Activity. The assay is classed as functional. The essentials: as §1
In another assay the test system is Plasmodium falciparum. The assay can be described thus: Antimalarial activity against Plasmodium falciparum W2 clone after 48 hrs by fluorescence microplate reader assay. Type of assay: functional, organism-based.
The subject of assay [1] is Mycobacterium tuberculosis. The assay can be described thus: Antituberculosis activity against Mycobacterium tuberculosis […] by alamar blue assay. Type of assay: functional, organism-based. (In general: Resazurin is reduced to fluorescent resorufin, in cell work by metabolically active cells.)
The subject of another assay is Hepatitis B virus. The assay can be described thus: Antiviral activity against HBV. The assay is classed as functional, organism-based.
The test system of the next assay is Human alphaherpesvirus 1. The experiment in a line: Antiviral activity against HSV1. Type of assay: functional, organism-based.
The subject of the next assay is Human alphaherpesvirus 2. The experiment in a line: Antiviral activity against HSV2. The assay is classed as functional, organism-based.
The test system of a further assay is Influenza A virus. The assay can be described thus: Antiviral activity against Influenza A H5N1. Type of assay: functional, organism-based.
Another assay has as its system Influenza B virus. The assay can be described thus: Antiviral activity against Influenza B. Type of assay: functional, organism-based.
In assay [2] the test system is Respiratory syncytial virus. The experiment in a line: Antiviral activity against RSV A. The assay is classed as functional, organism-based.
The next assay concerns West Nile virus. The assay can be described thus: Antiviral activity against WNV. Type of assay: functional, organism-based.
In a further assay the test system is Rift Valley fever virus. The experiment in a line: Antiviral activity against Rift Valley fever virus. Type of assay: functional, organism-based.
For a further assay, the system named is Microglia. The assay can be described thus: Antiinflammatory activity in LPS-stimulated rat neonatal microglia assessed as inhibition of PMA-stimulated superoxide anion production. Type of assay: functional.

Regarding `CC[C@H](C)[C@@H]1NC(=O)[C@H]([C@@H](C)CC)NC(=O)[C@H]([C@@H](C)CC)NC(=O)[C@@H]2CCCN2C(=O)[C@H]([C@H](C)O)NC(=O)[C@@H]2CCCN2C(=O)[C@@H]2CCCN2C(=O)[C@H](CC(C)C)NC1=O` [DOMINICIN], the viability at 10 µM with NCI-H522 was determined as 100%; with LOX IMVI it was 100%; with IGROV-1, 100%; in the assay on UO-31, 32.8%. In addition, the outcome (in the assay on Plasmodium falciparum; in assay [1]; with Hepatitis B virus; in the assay with Human alphaherpesvirus 1; with Human alphaherpesvirus 2; with Influenza A virus) was inactive. The result (with Influenza B virus; in assay [2]; with West Nile virus; in the assay with Rift Valley fever virus; with Microglia) was inactive.
With `CC(C)[C@@H]1NC(=O)[C@H](Cc2ccccc2)NC(=O)[C@@H]2CCCN2C(=O)[C@H]([C@@H](C)O)NC(=O)[C@H](C)NC(=O)[C@@H]2CCCN2C(=O)[C@@H]2CCCN2C1=O` [EURYJANICIN B] (cyclo(ATPFVPP)), the viability at 10 µM was 83.9% in the assay with NCI-H522, 88.6% in the assay with LOX IMVI, 91.3% in the assay with IGROV-1 and 76.3% in the assay on UO-31. Also, the result (in the assay on Plasmodium falciparum; in [1]; in the assay with Hepatitis B virus; in the assay with Human alphaherpesvirus 1; in the assay with Human alphaherpesvirus 2; in the assay on Influenza A virus) was inactive. The result (with Influenza B virus; in [2]; with West Nile virus; in the assay on Rift Valley fever virus; with Microglia) was inactive.
Take `CC[C@@H](C)[C@@H]1NC(=O)[C@@H]2CCCN2C(=O)[C@H](Cc2ccccc2)NC(=O)[C@H](CC(C)C)NC(=O)[C@@H]2CCCN2C(=O)[C@H]([C@H](C)CC)NC(=O)[C@H](CO)NC1=O` [EURYJANICIN C]: the viability at 10 µM in the assay with NCI-H522 turned out to be 95.1%; with LOX IMVI it was 88%; in the assay with IGROV-1, 100%; with UO-31, 83.4%. Further, the result (in the assay on Plasmodium falciparum; in assay [1]; in the assay on Hepatitis B virus; in the assay with Human alphaherpesvirus 1; in the assay on Human alphaherpesvirus 2; with Influenza A virus) was inactive. Further, the outcome (in the assay on Influenza B virus; in assay [2]; in the assay on West Nile virus; in the assay on Rift Valley fever virus; in the assay on Microglia) was inactive.
Consider `CC[C@@H](C)[C@@H]1NC(=O)[C@@H]2CCCN2C(=O)[C@H](CO)NC(=O)[C@H](Cc2ccccc2)NC(=O)[C@H]([C@H](C)CC)NC(=O)[C@@H]2CCCN2C(=O)[C@H](Cc2ccccc2)NC1=O` [EURYJANICIN D], for which the viability at 10 µM in the assay on NCI-H522 amounted to 94.6%; in the assay with LOX IMVI, 87.6%; in the assay on IGROV-1, 100%; in the assay with UO-31, 82.7%. The outcome (in the assay with Plasmodium falciparum; in assay [1]; in the assay with Hepatitis B virus; in the assay with Human alphaherpesvirus 1; in the assay with Human alphaherpesvirus 2; in the assay with Influenza A virus) was inactive. Besides, the outcome (in the assay on Influenza B virus; in [2]; in the assay on West Nile virus; in the assay on Rift Valley fever virus; in the assay with Microglia) was inactive.
